Source: PubChem BioAssay
Sampled rows, rich in hits. Any-hit rate of the full collection: about 12%.
Rad51 HR inh = Rad51 (human) homologous recombination inhibition | inhibition, % at 10 µM | hRad51 DNA strand exchange, fluorescence dequenching | Q06609 | 0.085% of 200,000 active;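 active = inhibition above 40% at the single screening dose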;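 also: 0% = DMSO control wells and 100% = blanks with heterologous ssDNA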
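System: human Rad51 nucleoprotein filaments preassembled on unlabelled ssDNA. Reagent: labelled 47-mer dsDNA for strand exchange. Schedule: 30-min compound preincubation and 15-min exchange, both room temperature. Measured by: FRET fluorescence dequenching, excitation 485 nm, emission 520 nm. Read-out: Fluorescence-based percent inhibition, control- and blank-normalised. Benchmarks: plate controls and plate blanks.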
Lmaj promast = inhibitors of Leishmania major promastigote growth; Leishmania major promastigotes, resazurin fluorescence viability; inhibition, % at 10 µM; AID 1063; 9% of 200,000 active;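 also: promastigotes grown with compound for 44 hours at 28 °C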
CHOP inhibitor = CHOP inhibition in unfolded protein response | CHO-K1 CHOP-promoter luciferase, tunicamycin-induced, 15-18 h | 3.8% of 220,000 active | inhibition, % at 10 µM;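 active = compounds that reduced the stress-induced luciferase reporter signal by more than about 70% of percent inhibition, limit read from the data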;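 also: 0% = tunicamycin plus vehicle and 100% = wells without tunicamycin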
Wee1 degr inh = blocks degradation of human Wee1 kinase; P30291; HeLa Luc-Wee1K328M stability, luciferase luminescence; 100% = proteasome inhibitor MG132 effect; reporter increase, % at 5 µM; 1.2% of 220,000 active;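 active = activation above the mean of all tested compounds plus 3 SD, set per screening run, cut at about 8.8% in these data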;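 also: cells exposed to compound for 20 h before luminescence read; 0% = DMSO alone and 100% = MG132 at 30 µM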
Arbovirus anti = antivirals against arbovirus infection. arbovirus infection cell-based antiviral screen. inhibition, % at 10 µM. 0.37% of 200,000 active. AID 1251; in the data active = inhibition above about 30%
PKD1 kinase inh = blocks activity of human protein kinase D1; Q15139; PKD1 kinase fluorescence polarization assay; inhibition, % (no concentration beside the values); 0.056% of 200,000 active; AID 797
Target sequence (Q15139 whole entry, looked up): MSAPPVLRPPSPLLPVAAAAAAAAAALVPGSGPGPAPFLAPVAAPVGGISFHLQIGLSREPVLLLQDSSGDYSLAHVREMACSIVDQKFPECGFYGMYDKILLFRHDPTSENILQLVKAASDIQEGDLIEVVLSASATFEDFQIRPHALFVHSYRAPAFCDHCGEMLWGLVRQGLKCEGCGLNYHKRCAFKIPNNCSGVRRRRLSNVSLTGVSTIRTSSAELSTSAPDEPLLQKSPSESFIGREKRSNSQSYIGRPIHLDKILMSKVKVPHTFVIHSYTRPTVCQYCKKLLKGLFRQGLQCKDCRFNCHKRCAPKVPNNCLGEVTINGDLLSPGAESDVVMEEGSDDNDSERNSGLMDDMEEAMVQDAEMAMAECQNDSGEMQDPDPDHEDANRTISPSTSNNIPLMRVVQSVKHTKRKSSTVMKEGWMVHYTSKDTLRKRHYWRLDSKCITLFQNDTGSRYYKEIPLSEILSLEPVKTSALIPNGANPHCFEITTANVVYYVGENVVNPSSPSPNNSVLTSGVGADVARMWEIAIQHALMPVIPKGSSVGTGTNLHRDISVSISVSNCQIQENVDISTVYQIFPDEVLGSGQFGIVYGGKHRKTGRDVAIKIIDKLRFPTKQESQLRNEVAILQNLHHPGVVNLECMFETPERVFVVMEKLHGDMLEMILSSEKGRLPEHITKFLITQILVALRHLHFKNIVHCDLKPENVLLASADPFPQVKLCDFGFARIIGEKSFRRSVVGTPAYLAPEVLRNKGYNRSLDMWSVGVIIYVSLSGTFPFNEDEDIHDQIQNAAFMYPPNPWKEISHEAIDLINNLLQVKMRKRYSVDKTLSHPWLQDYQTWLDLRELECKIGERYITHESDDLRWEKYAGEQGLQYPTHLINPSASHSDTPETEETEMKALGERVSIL
* marks the source's active call; other numbers are inactive results; · = no result given. Rule as the data show it, unless noted: active = inhibition above about 50%; inactive = the rest.

SMILES | Rad51 HR inh | Lmaj promast | CHOP inhibitor | Wee1 degr inh | Arbovirus anti | PKD1 kinase inh
CC(C)c1cc(C(=O)N2CCN(C(c3ccccc3)c3ccccc3)CC2)no1 | · | -2.3 | 81.6* | 4.2 | -9.9 | 0.6
CC(=O)CCc1oc2ccc(C)cc2c1-c1ccccc1 | 4.4 | · | 5.8 | -0.2 | · | ·
O=C1OC(c2ccccc2)=N/C1=C\C=C\c1ccccc1[N+](=O)[O-] | -2.4 | 45.2 | 70.7* | -1.3 | -2.6 | -17.5
CCCCN1C(C)=CC(=C2C(=O)c3ccccc3C2=O)C=C1C | 6.7 | 49.1 | -16.1 | 2.0 | -5.5 | 0.7
COc1cccc(N(C(=O)CCl)C(C(=O)NCCc2ccccc2)c2cccs2)c1 (stereo unspecified) | -2.8 | 100.2* | -2.9 | -1.9 | -34.8 | -17.1
Cc1ncc(CN=Cc2ccc(Cl)cc2)c(N)n1 | -7.7 | · | -8.1 | 1.2 | · | ·
CCOc1cc(CNCc2cccs2)cc(Br)c1OC | 2.5 | 3.2 | 29.6 | 3.1 | 1.4 | -0.1
CCOC(=O)c1cc(NC(=O)c2ccccc2)c(=O)n2c1oc1ccccc12 | -16.9 | -0.9 | -5.8 | 1.3 | -8.4 | -1.2
CCOc1cc(-c2noc(-c3cccnc3)n2)ccc1OC | -0.6 | 4.3 | 13.5 | -0.9 | 0.3 | -4.0
O=C1c2cccc(OCC(=O)N3N=C(c4cccs4)CC3c3ccc(F)cc3)c2CCN1Cc1cccnc1 (stereo unspecified) | -1.4 | 85.1* | 31.2 | -3.5 | -31.1 | -6.2
CC1CCCN(Cc2cccc(Oc3ccccc3)c2)C1 (stereo unspecified) | 6.0 | 99.8* | 19.3 | -2.2 | 4.9 | 0.7
CC(=O)N1CCC2(CC1)CC(=O)c1cc(Cl)ccc1O2 | 0.7 | · | · | · | · | ·
Cc1ccccc1C1c2[nH]c3ccccc3c2CCN1Cc1cccn1-c1ncccn1 (stereo unspecified) | -15.5 | · | 12.0 | -0.2 | · | ·
COCc1cc(C)nc(SCC[N+](C)(C)CC(=O)c2ccccc2)c1C#N | 14.0 | -2.4 | 7.1 | -0.7 | 1.4 | -1.6
Cc1ccccc1C(=O)OCCN(C)Cc1ccccc1 | -5.9 | 3.0 | -11.7 | -1.2 | 0.9 | 8.0
O=C(COc1ccc2ccccc2c1)Nc1ccc2c3c(cccc13)CC2 | -2.5 | 43.1 | 92.4* | -1.5 | -18.8 | -7.6
O=C(CN1C(=O)C(=O)N(Cc2ccccc2)C1=O)Nc1ccc(F)c(Cl)c1 | -2.3 | -1.1 | 4.1 | -1.8 | 7.3 | 2.8
Cc1ccc(COc2ccc(C)nc2[N+](=O)[O-])cc1 | 12.2 | · | -1.0 | 8.8* | · | ·
Cn1c(=O)c(=O)n(C)c2cc(S(=O)(=O)NCCOc3ccccc3)ccc21 | 1.2 | -1.7 | -19.0 | 2.3 | -5.1 | -6.3
Cc1cc(N)n2nc(-c3ccccc3)cc2n1 | · | 54.9* | -6.1 | -1.4 | -3.5 | -12.0
Cc1cc(C(=O)OCC(=O)N2CCc3ccccc32)c(C)o1 | -2.9 | -8.0 | 81.5* | 5.7 | -4.0 | -8.0
O=C(NCCOC(=O)c1ccc(Cl)c(S(=O)(=O)N2CCCCC2)c1)c1ccncc1 | 2.7 | 51.4* | 12.7 | -2.0 | 2.0 | -7.0
Cc1ccc(N2C(=O)CS/C2=N\C(=S)Nc2ccccc2)cc1 | · | · | 42.7 | 7.7 | · | ·
COC(=O)c1ccccc1NC(=O)c1ccc(-c2ccccc2F)o1 | 2.5 | -1.6 | 56.3 | -0.5 | -1.4 | -6.5
COc1ccc(/C=C/CN2CCN(CCc3ccccc3)C(CCO)C2)cc1 (stereo unspecified) | -13.4 | 89.6* | 13.0 | 3.1 | 10.4 | -5.3
SMILES | Rad51 HR inh | Lmaj promast | CHOP inhibitor | Wee1 degr inh | Arbovirus anti | PKD1 kinase inh
Cc1ccc(S(=O)(=O)N2CCN(C3CC(=O)N(CCc4ccccc4)C3=O)CC2)cc1C (stereo unspecified) | -1.6 | 5.5 | 51.4 | 9.9* | 12.7 | -6.7
O=C(Nc1nc(-c2ccc(S(=O)(=O)N3CCCC3)cc2)cs1)c1ccco1 | -1.8 | 97.1* | 9.0 | 3.0 | -3.1 | -3.8
O=C(CCS(=O)(=O)Cc1ccc(Cl)cc1)NCCc1ccccc1 | 33.1 | 0.2 | 14.2 | -0.2 | -2.2 | 0.1
CN1CCN(NC(=O)c2ccc(S(=O)(=O)N3CC4(C)CC3CC(C)(C)C4)cc2)CC1 (stereo unspecified) | -15.9 | · | 18.1 | -0.8 | · | ·
CN(C)CCOCCOc1ccccc1-c1ccccc1 | -1.6 | 80.6* | -8.9 | -0.7 | -2.3 | 1.1
Cc1ccc(C2NC(c3ccc(C)cc3)C(C)C(=O)C2C)cc1 (stereo unspecified) | 7.5 | · | 1.8 | -2.1 | · | ·
CCOCCCNC(=O)C1CCN(S(=O)(=O)CC)CC1 | 16.3 | -1.6 | -23.3 | 14.8* | 6.2 | 14.7
O=C(N/N=C/c1cc([N+](=O)[O-])ccc1O)c1cc(-c2ccccc2)nc2ccccc12 | -10.8 | 98.4* | 58.0 | -3.2 | -23.6 | -1.1
Cc1ccc(S(=O)(=O)NCc2ccc(C(=O)NCCCN3CCC(Cc4ccccc4)CC3)cc2)cc1 | 6.1 | 96.0* | 22.6 | -0.1 | -29.5 | -5.1
Cc1ccc(S(=O)(=O)Nc2ccc(NC(=O)CN3CCCCC3)c(Cl)c2)cc1 | -0.3 | 5.1 | 94.7* | 1.4 | -7.2 | 2.9
CC(C)CCNC(=O)c1onc(CSc2ccccn2)c1C(=O)NCCC(C)C | -0.8 | · | · | · | · | ·
CCN(CC)C(=O)CSc1nnnn1-c1ccc(F)c(Cl)c1 | 2.9 | -11.4 | 1.2 | -1.6 | 1.8 | -8.3
COc1ccccc1C1(CCNS(=O)(=O)c2ccc(C)cc2)CCOC(C(C)C)C1 (stereo unspecified) | -5.2 | 82.7* | 13.9 | -1.9 | -10.1 | 7.7
CC(=O)Nc1ccc(N2C(C(C)=O)=NN(c3ccccc3)C2c2cccs2)cc1 (stereo unspecified) | -11.5 | 2.6 | 16.5 | -1.5 | -1.0 | -4.6
O=C(N/N=C/c1ccc(OC(F)F)cc1OC(F)F)c1ccc(Br)cc1 | -6.0 | 5.8 | 34.2 | 3.6 | -5.5 | 3.4
COC(=O)c1ccc(CNC(=O)c2ccc(COc3ccccc3)cc2)cc1 | 5.6 | 68.8* | 24.0 | 6.0 | 7.8 | -7.9
Clc1ccc(CN2C3=NCCN3c3ccccc32)cc1Cl | -3.3 | 65.1* | 26.3 | -2.0 | -17.8 | -5.8
O=C(CN1C(=O)CCC1=O)c1ccc(-c2ccccc2)cc1 | 3.1 | -8.3 | 13.6 | -0.6 | -0.5 | -4.6
Clc1nssc1=Nc1ccccc1 | 18.9 | -6.3 | 85.6* | -0.7 | 9.9 | -2.8
Cc1nn(-c2ccccc2)c2nc(C(F)(F)F)[nH]c(=O)c12 | -0.5 | 17.1 | -7.6 | 1.6 | 37.2* | -8.7
O=C(Nc1ccc2c(c1)OCO2)C1CCN(Cc2cnn(-c3ccccc3)c2-n2cccc2)CC1 | -1.4 | 98.4* | 68.1 | 3.1 | -7.3 | -11.2
CCOc1cccc2cc(C(=O)Nc3ccccc3-c3ccccc3)c(=O)oc12 | 9.8 | 43.9 | -0.1 | -1.4 | 6.0 | -11.4
COc1ccccc1CN1C[C@@H]2C[C@@H](c3[nH]c4c(C)cccc4c3C)N3CCC[C@@]23C1=O | -48.3 | 53.1* | 15.0 | -3.1 | 0.7 | -0.9
O=C(N/N=C/c1cccnc1)c1ccc2c(c1)OCCO2 | 9.0 | -2.9 | 25.3 | 8.0 | 2.3 | 1.9
